Numbering of substitutions follows the chain as printed. ≈ marks a conversion by molar mass, not a printed value. Calls of active or inactive are those of the source. No cut-off for these calls is given here.
How the values were obtained:
[1] = tested on: Mus musculus; assay: Anti-inflammatory activity in C57BL/6(B6) mouse model of CLP-induced sepsis assessed as survival rate at 10 mg/kg, ip administered daily for 21 days starting from 1 hr prior to CLP-induction (reference value: 10 %); type: functional
[2] = organism: Mus musculus; assay: Inhibition of NF-kappaB p65 nuclear translocation in LPS-stimulated mouse RAW264.7 cells at 20 uM pretreated followed by LPS-induction by Hoechst 33342/TRITC staining based immunofluorescence microscopic method
Outline: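 NF-κB p65 immunofluorescence in Raw264.7 cells pretreated with 20 μM compound, then stimulated with 500 ng/mL LPS. Fixation was 4% paraformaldehyde, methanol permeabilization at −20 °C, and BSA blocking. Cells were stained with anti-p65 plus TRITC secondary and Hoechst 33342 nuclear stain, then imaged by deconvolution microscopy. At least three independent experiments.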

[3] = biological target: T1, High mobility group protein B1 (Mus musculus) (UniProt P63158); assay: Inhibition of HMGB1 translocation from nucleus to cytosol in LPS-stimulated mouse RAW264.7 cells assessed as inhibition of TNF-alpha production at 10 uM measured after 4 hrs by ELISA relative to control
T1 sequence (whole entry): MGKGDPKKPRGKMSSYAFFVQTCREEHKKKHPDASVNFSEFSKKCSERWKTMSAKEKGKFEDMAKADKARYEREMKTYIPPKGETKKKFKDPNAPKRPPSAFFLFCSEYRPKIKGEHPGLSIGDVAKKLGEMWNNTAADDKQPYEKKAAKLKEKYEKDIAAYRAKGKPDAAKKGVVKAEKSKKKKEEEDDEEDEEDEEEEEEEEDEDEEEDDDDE
Outline: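 Raw264.7 cells in serum-free DMEM were treated with 100 ng/mL LPS and 10 μM compound (final). After 4 h, medium was diluted in 1% BSA/PBS and secreted TNF-α was quantified by ELISA against a standard curve of TNF-α protein. Inhibition is relative to control. At least three independent experiments.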

[4] = biological target: T1, High mobility group protein B1 (Mus musculus); assay: Inhibition of HMGB1 translocation from nucleus to cytosol in LPS-stimulated mouse RAW264.7 cells assessed as inhibition of NO release at 10 uM measured after 24 hrs by Griess assay relative to control
Outline: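 Raw264.7 cells, seeded 1 day earlier, were moved to serum-free DMEM and exposed to 100 ng/mL LPS with 10 μM compound for 24 h. Supernatant NO was measured with Griess reagent (sulfanilamide/N-(1-naphthyl)ethylenediamine/phosphoric acid) at room temperature, absorbance 548 nm. Inhibition was set against LPS+DMSO wells, blank-corrected, with four control wells. At least three independent experiments.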

[5] = Equilibrium aqueous solubility of the compound by microsol method; type: physicochemical
Outline: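 Equilibrium aqueous solubility by the μsol method. Mean ± SD, n = 3.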

[6] = biological target: T1, High mobility group protein B1 (Mus musculus); assay: Inhibition of HMGB1 nuclear translocation in LPS-stimulated mouse RAW264.7 cells assessed as inhibition of IL-6 production at 10 uM pretreated for 1 hr followed by LPS-induction by Western blot analysis
Outline: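 Raw264.7 cells were pretreated with 10 μM compound for 1 h, then given 100 ng/mL LPS. IL-6 released into the culture medium was detected by Western blot with ECL chemiluminescence, DMSO as control. At least three independent experiments.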

[7] = organism: Mus musculus; assay: Inhibition of ERK phosphorylation in LPS-stimulated mouse RAW264.7 cells at 20 uM pretreated followed by LPS-induction by Western blot analysis
Outline: (§1)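 Raw264.7 cells were pretreated with 20 μM compound, then stimulated with 100 ng/mL LPS, with DMSO as control. Lysates in RIPA buffer with protease and phosphatase inhibitors were normalized by BCA and run on SDS-PAGE/Western blot for phospho-p38, JNK and ERK, with GAPDH as loading control. Detection by ECL, and band intensities were quantified. At least three independent experiments.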

[8] = biological target: T2, High mobility group protein B1 (Homo sapiens) (UniProt P09429); assay: Inhibition of ICM-BP binding to recombinant human HMGB1 assessed as reduction in Cy5-azide incorporation pretreated for 60 mins followed by ICM-BP addition for 20 mins and subsequent UV light irradiation for 5 mins by fluorescence assay
T2 sequence (whole entry): T1 sequence (whole entry) with D189E, E202D
Outline: (§2)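 Purified HMGB1 (1 μg in water) was pretreated with competitor for 60 min, with DMSO held at 0.8% final. ICM-BP (5 μM) was then added for 20 min, followed by 365 nm UV for 5 min on ice. Cy5-azide was attached by click reaction, then samples were run on 12.5% SDS-PAGE and in-gel fluorescence scanned. Competitor was dosed in a graded series.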

[9] = biological target: MAP kinase p38 (Mus musculus) (UniProt P47811+O08911+Q9WUI1+Q9Z1B7); assay: Inhibition of MAPK p38 phosphorylation at Thr180/Tyr182 resdiues in LPS-stimulated mouse RAW264.7 cells at 20 uM pretreated followed by LPS-induction by Western blot analysis; outline: as §1
[10] = Stability in mouse liver microsomes assessed as compound remaining preincubated for 5 mins followed by NADPH addition measured after 30 mins LC/MS/MS method; type: ADME, microsome; settings: read-out: Stability
Outline: (§3)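 Compounds were incubated with human or mouse liver microsomes in 100 mM potassium phosphate, pH 7.4, at 37 °C for 5 min. NADPH regenerating solution was added, and the reaction was stopped at 30 min with ice-cold acetonitrile containing imipramine internal standard. Percent remaining was measured by LC/MS/MS. Mean ± SD, n = 3.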

[11] = organism: Mus musculus; assay: Inhibition of JNK phosphorylation at Thr183/Tyr185 resdiues in LPS-stimulated mouse RAW264.7 cells at 20 uM pretreated followed by LPS-induction by Western blot analysis; outline: as §1
[12] = tested on: Mus musculus; assay: Anti-inflammatory activity in C57BL/6(B6) mouse model of CLP-induced sepsis assessed as decrease in serum IL-6 level at 10 mg/kg, ip administered daily for 21 days starting from 1 hr prior to CLP-induction by ELISA; type: functional, organism-based
Outline: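 Serum IL-6 measured by sandwich ELISA. Blood was taken from CLP-induced C57BL/6 mice 24 h after surgery. Plates coated with anti-IL-6 mAb overnight at 4 °C and blocked with 1% BSA/PBS; serum incubated overnight at 4 °C. Detection used biotinylated anti-IL-6 and streptavidin-HRP, TMB development and absorbance at 450 nm. Run in triplicate, three independent repeats.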

[13] = Half life in ICR mouse at 10 mg/kg, ip by LC/MS/MS method; type: ADME, organism-based; settings: in vivo
[14] = Cytotoxicity against mouse RAW264.7 cells assessed as cell viability at 10 uM in presence of LPS measured after 24 hrs by WST assay relative to control; type: cell-based; settings: read-out: Activity
Outline: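 Raw264.7 cells, seeded 1 day earlier, were washed into serum-free DMEM and given 100 ng/mL LPS plus compound (10 μM) for 24 h. After the supernatant was removed, wells were refilled with 10% FBS DMEM and WST reagent was added for 20 min at 37 °C. Absorbance was read at 450 nm, and viability is relative to vehicle. At least three independent experiments.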

[15] = Stability in human liver microsomes assessed as compound remaining preincubated for 5 mins followed by NADPH addition measured after 30 mins LC/MS/MS method; type: ADME, microsome; settings: read-out: Stability; outline: as §3
[16] = biological target: T1, High mobility group protein B1 (Mus musculus); assay: Inhibition of HMGB1 nuclear translocation in LPS-stimulated mouse RAW264.7 cells at 20 uM pretreated for 1 hr followed by LPS-induction measured after 2 hrs by Hoechst 33342/TRITC staining based immunofluorescence microscopic method
Outline: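 Raw264.7 cells on chambered coverglass were pretreated with 20 μM compound for 1 h, then given 500 ng/mL LPS for 2 h. Cells were fixed in 4% paraformaldehyde, permeabilized with methanol at −20 °C, blocked with 2% BSA, and stained with anti-HMGB1 plus TRITC secondary and Hoechst 33342. Imaged by deconvolution fluorescence microscopy. At least three independent experiments.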

[17] = biological target: T2, High mobility group protein B1 (Homo sapiens); assay: Inhibition of ICM-BP binding to recombinant human HMGB1 assessed as reduction in Cy5-azide incorporation at 1 to 20 uM pretreated for 60 mins followed by ICM-BP addition for 20 mins and subsequent UV light irradiation for 5 mins by fluorescence assay; outline: as §2

| inhibition [17] | SMILES | survival at 10 mg/kg [1] | inhibition [2] | inhibition [3] | inhibition [4] | solubility thermodynamic [5] | inhibition [6] | inhibition [7] | inhibition [8] | inhibition [9] | remaining at 0.5 h [10] | inhibition [11] | Activity [12] | half-life [13] | viability at 24 h, 10 µM [14] | remaining at 0.5 h [15] | inhibition [16] |
| --- | --- | --- | --- | --- | --- | --- | --- | --- | --- | --- | --- | --- | --- | --- | --- | --- | --- |
|  | COc1cc(OC)cc(-n2c(=O)n3n(c2=O)C2C(=CC3)C(C)(C)Oc3cc(O)ccc32)c1 (centres undefined) | 56% | Active | 60% | 94% | 65.1 µg/mL (≈ 149 µM) | Active | Active | Dose-dependent effect | Active | 20.2% | Active | Active | 5 h | 121% | 41.2% | Active |
| inactive | Cn1c(=O)n2n(c1=O)C1C(=CC2)C(C)(C)Oc2cc(O)ccc21 (centres undefined) |  |  |  | 45% |  |  |  |  |  |  |  |  |  | 114% |  |  |
